From ChEMBL document CHEMBL1156597, “Structure-activity relationship of kahalalide F synthetic analogues” (J Med Chem, 2008)

Experiments:
DU-145 = experiment: Cytotoxicity against human DU145 cells after 48 hrs by SRB assay; type: functional, cell-based; settings: Homo sapiens, DU-145, 48 h; for GI50: read-out: GI50; for CC50: read-out: LC50 (the source's name)
How it was run: (§1)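 Cells grown in RPMI 1640 with 10% FBS and penicillin/streptomycin at 37 °C and 5% CO₂, trypsinized, then seeded at 5 × 10³/well. After 18 h drug-free attachment, samples in DMSO/EtOH/PBS (0.5:0.5:99) were added for 48 h continuous exposure. Cells were fixed with cold TCA (1 h, 4 °C) and stained with SRB (10 min). Tris-solubilized stain read at 490 nm. Triplicate wells, mean ± SD; GI₅₀ derived.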

SK-BR-3 = experiment: Cytotoxicity against human SKBR3 cells after 48 hrs by SRB assay; type: functional; settings: SK-BR-3, 48 h; for CC50: read-out: LC50 (the source's name); for GI50: read-out: GI50; how it was run: as §1
HeLa = experiment: Cytotoxicity against human HeLa cells after 48 hrs by SRB assay; type: functional; settings: for CC50: read-out: LC50 (the source's name); how it was run: as §1
[1] = Cytotoxicity against human HeLa-APL cells after 48 hrs by SRB assay; type: functional; how it was run: as §1
PANC-1 = experiment: Cytotoxicity against human PANC1 cells after 48 hrs by SRB assay; type: functional; settings: PANC-1, 48 h; for CC50: read-out: LC50 (the source's name); how it was run: as §1
SK-MEL-28 = experiment: Cytotoxicity against human SK-MEL-28 cells after 48 hrs by SRB assay; type: functional, cell-based; settings: Homo sapiens, SK-MEL-28, 48 h; for GI50: read-out: GI50; for CC50: read-out: LC50 (the source's name); how it was run: as §1
[2] = Cytotoxicity against human IGROV-ET cells after 48 hrs by SRB assay; type: functional; settings: for CC50: read-out: LC50 (the source's name); how it was run: as §1
A549 = experiment: Cytotoxicity against human A549 cells after 48 hrs by SRB assay; type: functional, cell-based; settings: Homo sapiens, A549, 48 h; for GI50: read-out: GI50; how it was run: as §1
K562 = experiment: Cytotoxicity against human K562 cells after 48 hrs by SRB assay; type: functional; settings: K562, 48 h; for CC50: read-out: LC50 (the source's name); how it was run: as §1
LoVo [3] = experiment: Cytotoxicity against human LoVo cells after 48 hrs by SRB assay; type: functional; settings: for CC50: read-out: LC50 (the source's name)
LoVo [4] = experiment: Cytotoxicity against human doxorubicin resistant LoVo cells after 48 hrs by SRB assay; type: functional; settings: for CC50: read-out: LC50 (the source's name); how it was run: as §1
[5] = Cytotoxicity against human IGROV cells after 48 hrs by SRB assay; type: functional; settings: for CC50: read-out: LC50 (the source's name); how it was run: as §1
HT-29 = experiment: Cytotoxicity against human HT29 cells after 48 hrs by SRB assay; type: functional, cell-based; settings: Homo sapiens, HT-29, 48 h; for CC50: read-out: LC50 (the source's name); how it was run: as §1

Structure (SMILES)	CC50 (DU-145) [nM]	CC50 (SK-BR-3) [nM]	CC50 (HeLa) [nM]	LC50 (concentration giving 50% net cell kill) [1] [nM]	CC50 (PANC-1) [nM]	TGI (SK-MEL-28) [nM]	GI50 (SK-MEL-28) [nM]	CC50 (SK-MEL-28) [nM]	CC50 [2] [nM]	LC50 (A549) [nM]	GI50 (K562) [nM]	TGI (K562) [nM]	CC50 (K562) [nM]	GI50 (LoVo [3]) [nM]	TGI (LoVo [3]) [nM]	CC50 (LoVo [3]) [nM]	GI50 (LoVo [4]) [nM]	TGI (LoVo [4]) [nM]	CC50 (LoVo [4]) [nM]	CC50 [5] [nM]	also measured
C/C=C1\NC(=O)[C@H](Cc2cccs2)NC(=O)[C@@H](C(C)C)NC(=O)[C@@H]([C@H](C)CC)NC(=O)[C@H](NC(=O)[C@H](NC(=O)[C@H](CCCN)NC(=O)[C@H]2CCCN2C(=O)[C@H](NC(=O)[C@@H](NC(=O)[C@@H](NC(=O)[C@H](NC(=O)CC[C@@H](C)CC)C(C)C)[C@@H](C)O)C(C)C)C(C)C)[C@H](C)CC)[C@H](C)OC(=O)[C@H](C(C)C)NC1=O	1070	110	1070	1130	2010	1430	1580	1290	505	1210	4920	4290	2690	751	1190	1930	390	391	393	676	TGI (DU-145): 1210 nM; GI50 (DU-145): 1380 nM; GI50 (HeLa): 1590 nM; TGI (HeLa): 1290 nM; GI50 [1]: 1770 nM; TGI [1]: 1420 nM; GI50 [2]: 855 nM; GI50 ([2]; read-out: GI50): 1710 nM; TGI (A549): 1450 nM; GI50 (A549): 1760 nM; GI50 (HT-29): 1290 nM; TGI (HT-29): 1020 nM; CC50 (HT-29): 657 nM
C/C=C1\NC(=O)[C@@H]2C[C@@H]3CCCC[C@@H]3N2C(=O)[C@@H](C(C)C)NC(=O)[C@@H]([C@H](C)CC)NC(=O)[C@H](NC(=O)[C@H](NC(=O)[C@H](CCCN)NC(=O)[C@H]2CCCN2C(=O)[C@H](NC(=O)[C@@H](NC(=O)[C@@H](NC(=O)[C@H](NC(=O)CC[C@@H](C)CC)C(C)C)[C@@H](C)O)C(C)C)C(C)C)[C@H](C)CC)[C@H](C)OC(=O)[C@H](C(C)C)NC1=O	1070	138	1050	1000	2000	1140	1150	1120	507	1070	4750	4040	2670	1210	1920	2420	358	433	527	582	TGI (DU-145): 1250 nM; GI50 (DU-145): 1460 nM; TGI (SK-BR-3): 887 nM; GI50 (SK-BR-3): 700 nM; GI50 (HeLa): 1560 nM; TGI (HeLa): 1270 nM; GI50 [1]: 1260 nM; TGI [1]: 1120 nM; GI50 (PANC-1): 2580 nM; TGI (PANC-1): 3670 nM; GI50 [2]: 827 nM; GI50 ([2]; read-out: GI50): 1590 nM; TGI (A549): 1250 nM; GI50 (A549): 1460 nM; GI50 [5]: 871 nM; GI50 ([5]; read-out: GI50): 1820 nM; CC50 (HT-29): 677 nM
C/C=C1\NC(=O)[C@@H]2Cc3ccccc3CN2C(=O)[C@@H](C(C)C)NC(=O)[C@@H]([C@H](C)CC)NC(=O)[C@H](NC(=O)[C@H](NC(=O)[C@H](CCCN)NC(=O)[C@H]2CCCN2C(=O)[C@H](NC(=O)[C@@H](NC(=O)[C@@H](NC(=O)[C@H](NC(=O)CC[C@@H](C)CC)C(C)C)[C@@H](C)O)C(C)C)C(C)C)[C@H](C)CC)[C@H](C)OC(=O)[C@H](C(C)C)NC1=O	1930	296	1140	1190	2010	1930	1620	2090	572	1200	4890	4260	2680	2820	2910	3030	718	1250	1820	7450	TGI (DU-145): 3830 nM; GI50 (DU-145): 4160 nM; TGI (SK-BR-3): 1900 nM; GI50 (SK-BR-3): 2300 nM; TGI (A549): 1440 nM; GI50 (A549): 1750 nM; CC50 (HT-29): 726 nM
C/C=C1\NC(=O)[C@H](Cc2ccc(O)cc2)NC(=O)[C@@H](C(C)C)NC(=O)[C@@H]([C@H](C)CC)NC(=O)[C@H](NC(=O)[C@H](NC(=O)[C@H](CCCN)NC(=O)[C@H]2CCCN2C(=O)[C@H](NC(=O)[C@@H](NC(=O)[C@@H](NC(=O)[C@H](NC(=O)CC[C@@H](C)CC)C(C)C)[C@@H](C)O)C(C)C)C(C)C)[C@H](C)CC)[C@H](C)OC(=O)[C@H](C(C)C)NC1=O	1930	184	2100	1980	2020	3820	2370	2100	1000	1840	4920	4300	2700	1830	2310	2690	1030	1720	2170	970	GI50 (HeLa): 3620 nM; TGI (HeLa): 4340 nM; CC50 (HT-29): 748 nM
